ChEMBL document CHEMBL4765342, “Substituted benzothiophene and benzofuran derivatives as a novel class of bone morphogenetic Protein-2 upregulators: Synthesis, anti-osteoporosis efficacies in ovariectomized rats and a zebrafish model, and ADME properties” (Eur J Med Chem, 2020)

Assays:
[1] = Toxicity in BALB/c mouse assessed as muscle spasm at 50 to 100 mg/kg, ig administered for 14 days; assay type: organism-based; conditions: in vivo, po, 336 h, dose 50-100 mg/kg, time 14 day
Summary of the method: (§1)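 BALB/c mice, 10 per group, gavaged daily for 14 days at 50 or 100 mg/kg; blank control group included. Hair, behaviour and neurological signs (fremitus, convulsion, spasm, gait disturbance) were observed. At day 14, mice were weighed and given routine blood tests and serum biochemistry (ALT, AST, urea, creatinine; n = 10). Liver and kidney were examined on paraffin-embedded histology sections.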

[2] = Toxicity in BALB/c mouse assessed as convulsion at 50 to 100 mg/kg, ig administered for 14 days; assay type: organism-based; conditions: in vivo, po, 336 h, dose 50-100 mg/kg, time 14 day; summary of the method: as §1
[3] = Toxicity in BALB/c mouse assessed as fremitus at 50 to 100 mg/kg, ig administered for 14 days; assay type: organism-based; conditions: in vivo, po, 336 h, dose 50-100 mg/kg, time 14 day; summary of the method: as §1
[4] = Toxicity in BALB/c mouse assessed as effect on body weight at 50 to 100 mg/kg, ig administered for 14 days; assay type: organism-based; conditions: in vivo, po, 336 h, dose 50-100 mg/kg, time 14 day; summary of the method: as §1
[5] = Oral bioavailability in Sprague-Dawley rat at 10 mg/kg by LC-MS/MS analysis; assay type: ADME, organism-based; conditions: in vivo
Summary of the method: (§2)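 SD rats dosed iv or intragastrically. Plasma (50 µL) was mixed with diclofenac internal standard (50 ng/mL, 300 µL), vortexed, centrifuged at 4 °C, and the supernatant analysed by LC/MS/MS against spiked standard and QC curves. Noncompartmental parameters calculated; mean ± SD, n = 3 (bioavailability excepted).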

[6] = AUC (0 to infinity) in Sprague-Dawley rat at 10 mg/kg, po by LC-MS/MS analysis; assay type: ADME, organism-based; design: route oral, time infinity, dose 10 mg/kg; conditions: in vivo
Summary of the method: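 The acid metabolite of the parent ester was dosed directly to Sprague-Dawley rats, iv or intragastrically (n=3). Plasma (50 µL) was spiked with 5 µL DMSO, extracted with 300 µL acetonitrile containing 50 ng/mL diclofenac internal standard, then vortexed and centrifuged at 4 °C. Supernatant was quantified by LC/MS/MS against plasma calibration standards and QCs. AUC came from noncompartmental analysis.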

[7] = Cmax in Sprague-Dawley rat at 10 mg/kg, po by LC-MS/MS analysis; assay type: ADME, organism-based; design: route oral, dose 10 mg/kg; conditions: in vivo; summary of the method: as §2
[8] = AUC (0 to t) in Sprague-Dawley rat at 10 mg/kg, po by LC-MS/MS analysis; assay type: ADME, organism-based; design: dose 10 mg/kg; conditions: in vivo
[9] = Half life in Sprague-Dawley rat at 10 mg/kg, po by LC-MS/MS analysis; assay type: ADME, organism-based; conditions: in vivo; summary of the method: as §2
[10] = Tmax in Sprague-Dawley rat at 10 mg/kg, po by LC-MS/MS analysis; assay type: ADME, organism-based; conditions: in vivo; summary of the method: as §2
[11] = Initial concentration in Sprague-Dawley rat at 2 mg/kg, iv by LC-MS/MS analysis; assay type: ADME, organism-based; conditions: in vivo; summary of the method: as §2
[12] = Half life in Sprague-Dawley rat at 2 mg/kg, iv by LC-MS/MS analysis; assay type: ADME, organism-based; conditions: in vivo; summary of the method: as §2
[13] = Permeability across apical to basolateral side in human Caco-2 cells assessed as transepithelial electrical resistance at 10 uM incubated for 2 hrs LC-MS/MS analysis; assay type: ADME, cell-based; conditions: caco-2, 2 h
Summary of the method: (§3)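 Caco-2 monolayers, apical to basolateral direction. Plates preincubated 30 min at 37 °C, then exposed to 10 µM compound for 2 h at 37 °C without shaking. Donor and receiver samples were quenched, centrifuged and measured by LC/MS/MS, in duplicate. Papp calculated from receiver concentration, area and time. Monolayer integrity checked by TEER and by Lucifer yellow leakage (30 min, 37 °C, ex 485/em 530 nm).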

[14] = Permeability across apical to basolateral side in human Caco-2 cells assessed as […] yellow leakage at 10 uM incubated for 2 hrs LC-MS/MS analysis; assay type: ADME, cell-based; conditions: caco-2, 2 h; summary of the method: as §3
[15] = target: Cytochrome P450 2D6 (Homo sapiens, UniProt P10635); test: Inhibition of CYP2D6 in human liver microsomes using dextromethorphan as substrate incubated for 5 mins followed by NADPH addition and measured after 20 mins by LC-MS/MS analysis
Cytochrome P450 2D6, sequence (P10635 whole entry): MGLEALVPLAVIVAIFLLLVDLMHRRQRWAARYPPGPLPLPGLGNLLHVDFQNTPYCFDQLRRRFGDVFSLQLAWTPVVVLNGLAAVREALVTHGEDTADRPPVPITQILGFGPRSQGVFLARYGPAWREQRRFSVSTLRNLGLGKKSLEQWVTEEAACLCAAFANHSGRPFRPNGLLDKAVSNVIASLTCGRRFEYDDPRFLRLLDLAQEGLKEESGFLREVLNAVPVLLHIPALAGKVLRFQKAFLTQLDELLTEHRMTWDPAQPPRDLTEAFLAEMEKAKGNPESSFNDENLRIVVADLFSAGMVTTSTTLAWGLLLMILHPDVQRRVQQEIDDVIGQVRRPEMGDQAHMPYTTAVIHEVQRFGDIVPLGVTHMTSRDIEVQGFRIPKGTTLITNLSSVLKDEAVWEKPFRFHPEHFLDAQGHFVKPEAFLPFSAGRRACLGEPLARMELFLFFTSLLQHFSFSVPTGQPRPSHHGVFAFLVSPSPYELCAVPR

[16] = target: Cytochrome P450 3A4 (Homo sapiens, UniProt P08684); test: Inhibition of CYP3A4 in human liver microsomes using midazolam as substrate incubated for 5 mins followed by NADPH addition and measured after 20 mins by LC-MS/MS analysis; assay type: ADME
Cytochrome P450 3A4, sequence (P08684 whole entry, canonical isoform): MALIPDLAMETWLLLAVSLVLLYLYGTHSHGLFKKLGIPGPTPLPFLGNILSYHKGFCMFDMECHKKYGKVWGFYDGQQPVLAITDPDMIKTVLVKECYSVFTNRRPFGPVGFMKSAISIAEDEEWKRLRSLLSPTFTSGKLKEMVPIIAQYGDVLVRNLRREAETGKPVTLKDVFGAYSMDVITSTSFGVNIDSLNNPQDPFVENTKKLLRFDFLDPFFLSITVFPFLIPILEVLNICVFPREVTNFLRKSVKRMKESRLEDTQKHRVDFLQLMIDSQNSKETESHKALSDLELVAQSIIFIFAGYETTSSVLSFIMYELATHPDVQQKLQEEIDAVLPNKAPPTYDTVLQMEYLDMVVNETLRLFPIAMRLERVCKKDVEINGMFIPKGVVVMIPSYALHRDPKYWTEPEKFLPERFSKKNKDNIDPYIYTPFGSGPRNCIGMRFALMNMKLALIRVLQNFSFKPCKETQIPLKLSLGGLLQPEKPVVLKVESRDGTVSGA
Summary of the method: (§4)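 Human liver microsomes at 0.2 mg/mL mixed with probe substrates, preincubated 5 min at 37 °C. Reaction started with NADPH and run 20 min at 37 °C in a shaking bath. Quenched, held at -20 °C for 1 h, centrifuged, and the supernatant analysed by LC/MS/MS. Assay validated with specific inhibitors for each isoform.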

[17] = target: Cytochrome P450 2C9 (Homo sapiens, UniProt P11712); test: Inhibition of CYP2C9 in human liver microsomes using diclofenac as substrate incubated for 5 mins followed by NADPH addition and measured after 20 mins by LC-MS/MS analysis; assay type: ADME
Cytochrome P450 2C9, sequence (P11712 whole entry): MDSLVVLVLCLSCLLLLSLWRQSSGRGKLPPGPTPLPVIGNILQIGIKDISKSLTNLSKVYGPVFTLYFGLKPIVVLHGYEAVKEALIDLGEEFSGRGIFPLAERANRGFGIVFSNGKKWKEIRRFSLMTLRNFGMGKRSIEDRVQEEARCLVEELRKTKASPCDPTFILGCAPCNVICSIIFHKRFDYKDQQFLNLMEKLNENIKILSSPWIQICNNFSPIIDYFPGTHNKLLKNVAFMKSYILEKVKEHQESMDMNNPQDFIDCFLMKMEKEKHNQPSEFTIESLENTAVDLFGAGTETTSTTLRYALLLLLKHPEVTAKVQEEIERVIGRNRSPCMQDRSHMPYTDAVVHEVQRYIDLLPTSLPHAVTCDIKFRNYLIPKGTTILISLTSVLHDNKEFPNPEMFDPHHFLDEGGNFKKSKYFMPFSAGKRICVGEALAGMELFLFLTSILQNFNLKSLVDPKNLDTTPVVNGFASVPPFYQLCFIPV

[18] = target: Cytochrome P450 2C19 (Homo sapiens, UniProt P33261); test: Inhibition of CYP2C19 in human liver microsomes using omeprazole as substrate incubated for 5 mins followed by NADPH addition and measured after 20 mins by LC-MS/MS analysis; assay type: ADME; summary of the method: as §4
Cytochrome P450 2C19, sequence (P33261 whole entry): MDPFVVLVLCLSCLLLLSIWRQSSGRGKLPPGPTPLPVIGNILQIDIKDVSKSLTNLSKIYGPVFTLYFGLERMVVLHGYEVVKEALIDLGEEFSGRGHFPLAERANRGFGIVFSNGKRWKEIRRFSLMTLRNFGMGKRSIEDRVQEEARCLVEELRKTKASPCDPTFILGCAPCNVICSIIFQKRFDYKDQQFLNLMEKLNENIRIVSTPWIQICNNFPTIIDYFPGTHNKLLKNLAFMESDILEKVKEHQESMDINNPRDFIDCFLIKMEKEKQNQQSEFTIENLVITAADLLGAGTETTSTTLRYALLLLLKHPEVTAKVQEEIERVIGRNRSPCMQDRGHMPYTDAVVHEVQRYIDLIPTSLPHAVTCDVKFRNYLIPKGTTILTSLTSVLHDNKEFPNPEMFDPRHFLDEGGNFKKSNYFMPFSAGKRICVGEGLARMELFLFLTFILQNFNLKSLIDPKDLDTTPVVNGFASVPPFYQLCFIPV

[19] = Toxicity in BALB/c mouse assessed as gait disturbance at 50 to 100 mg/kg, ig administered for 14 days; assay type: organism-based; conditions: in vivo, po, 336 h, dose 50-100 mg/kg, time 14 day; summary of the method: as §1
[20] = Toxicity in BALB/c mouse assessed as effect on behavioral change at 50 to 100 mg/kg, ig administered for 14 days; assay type: organism-based; conditions: in vivo, po, 336 h, dose 50-100 mg/kg, time 14 day; summary of the method: as §1
[21] = Toxicity in BALB/c mouse assessed as hepatocyte nucleus mitosis at 50 to 100 mg/kg, ig administered for 14 days; assay type: organism-based; conditions: in vivo, po, 336 h, dose 50-100 mg/kg, time 14 day; summary of the method: as §1
[22] = Toxicity in BALB/c mouse assessed as effect on liver megakaryocyte at 50 to 100 mg/kg, ig administered for 14 days; assay type: organism-based; conditions: in vivo, po, 336 h, dose 50-100 mg/kg, time 14 day; summary of the method: as §1
[23] = Toxicity in BALB/c mouse assessed as inflammatory infiltration in liver at 50 to 100 mg/kg, ig administered for 14 days; assay type: organism-based; conditions: in vivo, po, 336 h, dose 50-100 mg/kg, time 14 day; summary of the method: as §1
[24] = Toxicity in BALB/c mouse assessed as hepatocyte necrotic foci at 50 to 100 mg/kg, ig administered for 14 days; assay type: organism-based; conditions: in vivo, po, 336 h, dose 50-100 mg/kg, time 14 day; summary of the method: as §1
[25] = Toxicity in BALB/c mouse assessed as necrosis in renal tubular epithelial cells at 50 to 100 mg/kg, ig administered for 14 days; assay type: organism-based; conditions: in vivo, po, 336 h, dose 50-100 mg/kg, time 14 day
Summary of the method: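 BALB/c mice, 10 per group: untreated blank group plus low (50 mg/kg) and high (100 mg/kg) dose groups, intragastric once daily for 14 days. Hair, behaviour and neurological signs monitored throughout. At day 14 mice were weighed and dissected. Kidney and liver tissue was fixed in 3 mm pieces, dehydrated through graded alcohol, cleared in xylene, embedded in paraffin, sectioned and examined histopathologically.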

[26] = Hepatotoxicity in BALB/c mouse assessed as effect on serum AST level at 50 to 100 mg/kg, ig administered for 14 days; assay type: toxicity, organism-based; conditions: in vivo, po, 336 h, dose 50-100 mg/kg, time 14 day; summary of the method: as §1
[27] = Renal toxicity in BALB/c mouse assessed as effect on serum urea level at 50 to 100 mg/kg, ig administered for 14 days; assay type: organism-based; conditions: in vivo, po, 336 h, dose 50-100 mg/kg, time 14 day; summary of the method: as §1
[28] = Renal toxicity in BALB/c mouse assessed as effect on serum creatinine level at 50 to 100 mg/kg, ig administered for 14 days; assay type: organism-based; conditions: in vivo, po, 336 h, dose 50-100 mg/kg, time 14 day; summary of the method: as §1
[29] = in vitro; conditions: human, liver microsomes
[30] = in vitro; conditions: human, liver microsomes; remark: listed apart in the source

COc1ccc2cc(C(=O)NCCN(C)C)oc2c1.CS(=O)(=O)O
Activity [1]: Non-Toxic | Activity [2]: Non-Toxic | Activity [3]: Non-Toxic | Activity [4]: Non-Toxic | bioavailability [5]: 83.1% | AUC(0-inf) [6]: 286 ng·h/mL | Cmax [7]: 54.2 ng/mL | AUC(0-t) [8]: 278 ng·h/mL | half-life [9]: 4.53 h | Tmax [10]: 0.5 h | C0 [11]: 17.2 ng/mL | half-life [12]: 2.52 h | Activity [13]: 341 Ω·cm² | Activity [14]: 0.158% | IC50 [15]: 7.84 µM | IC50 [16]: > 10 µM | IC50 [17]: > 10 µM | IC50 [18]: > 10 µM | Activity [19]: Non-Toxic | Activity [20]: Non-Toxic | Activity [21]: Toxic | Activity [22]: Toxic | Activity [23]: Toxic | Activity [24]: Toxic | Activity [25]: Toxic | Activity [26]: Non-Toxic | Activity [27]: Non-Toxic | Activity [28]: Non-Toxic | half-life at 0.5 h, 100 µM [29]: 1.72 h | microsomal CLint at 0.5 h, 100 µM [30]: 6.73 µL/min/mg
